Here are results for 1 compound from ChEMBL document CHEMBL5705892, “MK-2206, an allosteric Akt inhibitor, enhances antitumor efficacy by standard chemotherapeutic agents or molecular targeted drugs in vitro and in vivo” (Mol Cancer Ther, 2010).

Series [1] has as its system NCI-H460. As to the kind of experiment: Synergistic antiproliferative activity against human NCI-H460 cells assessed as combination index at ED50 measured after 72 hrs in presence of doxorubicin by celltiter-glo assay. Type of series: functional.
Another series has as its system NCI-H661. In words: Induction of apoptosis in human NCI-H661 cells assessed as fold induction of capsase-3/7 activity measured after 24 to 48 hrs in presence of gemcitabine by caspase-glo 3/7 assay. Conditions: time 24-48 hrs. It counts as functional.
Series [2] deals with NCI-N87. In words: Synergistic antiproliferative activity against human NCI-N87 cells assessed as combination index at ED50 measured after 96 hrs in presence of lapatinib by celltiter-glo assay. Type of series: functional.
The nature of series [3]: Toxicity in human SK-OV-3 cells xenografted CB17/icr SCID mouse at 60 to 120 mg/kg, po administered 3 times per week for 2 weeks starting 2 hrs post lapatinib treatment and measured during compound dosing. It counts as organism-based. Conditions: in vivo, 336 h, dose 60-120 mg/kg. A digest of the protocol:
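SK-OV-3 cells in 50% Matrigel/PBS injected s.c. into flank of female C.B-17/ICR-scid mice; dosing began after 3 wk, randomized at mean tumour 0.13 cm³ (n = 5). Lapatinib 100 mg/kg p.o. in distilled water 5 d/wk for 2 wk; MK-2206 in 30% Captisol p.o. days 0, 2, 4, 7, 9, 11. Body weight and physical signs monitored.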

The next series has as its system A2780. In words: Synergistic antiproliferative activity against human A2780 cells assessed as combination index at ED75 measured after 72 hrs in presence of doxorubicin by celltiter-glo assay. It counts as functional. In a few lines:
(§1)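 Cells were seeded at 2–3 × 10³ per well in RPMI 1640 with 10% FBS. At 24 h, MK-2206 and the partner drug were added simultaneously at constant concentration ratios spanning each agent's IC₅₀, for 72 h. Growth was read as cellular ATP by CellTiter-Glo. CI was taken from median-effect plots of each agent alone and in combination (Chou–Talalay), at ED₅₀, ED₇₅ and ED₉₀.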
A general note: In ATP-based viability assays light output follows the ATP content of the culture.

For series [4], the system named is NCI-H460. As to the kind of experiment: Synergistic antiproliferative activity against human NCI-H460 cells assessed as combination index at ED90 measured after 72 hrs in presence of gemcitabine by celltiter-glo assay. It counts as functional.
Series [5] has as its system NCI-H460. As to the kind of experiment: Synergistic antiproliferative activity against human NCI-H460 cells assessed as combination index at ED90 measured after 72 hrs in presence of camptothecin by celltiter-glo assay. It counts as functional.
The subject of series [6] is NCI-N87. In words: Synergistic antiproliferative activity against lapatinib pretreated human NCI-N87 cells assessed as combination index at ED90 measured after 72 hrs by celltiter-glo assay. Type of series: functional.
The subject of the next series is SK-BR-3. In words: Synergistic antiproliferative activity against lapatinib pretreated human SK-BR-3 cells assessed as combination index at ED50 measured after 72 hrs by celltiter-glo assay. It counts as functional.
The subject of the next series is UMC-11. As to the kind of experiment: Synergistic antiproliferative activity against human UMC-11 cells assessed as combination index at ED25 to ED90 measured after 72 hrs in presence of gemcitabine by celltiter-glo assay. It counts as functional.
For series [7], the system named is NCI-H460. In words: Synergistic antiproliferative activity against human NCI-H460 cells assessed as combination index at ED25 to ED90 measured after 72 hrs in presence of carboplatin by celltiter-glo assay. Type of series: functional.
Another series deals with HCC1954. As to the kind of experiment: Antiproliferative activity against human HCC1954 cells assessed as reduction in cell proliferation measured after 72 hrs by celltiter-glo assay. It counts as functional, cell-based. The note with it: HCC1954, 72 h. A digest of the protocol:
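Cells in RPMI 1640 with 10% heat-inactivated FBS at 37°C and 5% CO₂ were seeded at 2 to 3 × 10³ per well. […] Growth was read as cellular ATP by CellTiter-Glo.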

The next series has as its system A-431. As to the kind of experiment: Synergistic antiproliferative activity against human A-431 cells assessed as combination index at ED50 measured after 72 hrs in presence of erlotinib by celltiter-glo assay. It counts as functional. In a few lines: as §1
Series [8] concerns NCI-H460. As to the kind of experiment: Synergistic antiproliferative activity against human NCI-H460 cells assessed as combination index at ED75 measured after 72 hrs in presence of 5-FU by celltiter-glo assay. It counts as functional.
The next series deals with NCI-H292. As to the kind of experiment: Antitumor activity against human NCI-H292 cells xenografted in CD-1 mouse assessed as tumor growth suppression at 360 mg/kg, po administered once a week for 2 weeks starting 2 hrs post-erlotinib treatment and measured twice a week during compound dosing by caliper method. It counts as functional, organism-based. In a few lines:
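Female CD1-nude mice carried s.c. NCI-H292 cells in Matrigel/PBS and were randomized at 0.2 cm³, n = 5. […] MK-2206 (30% Captisol) was given 2 h later at 120 mg/kg po on days 0, 2, 4, 7, 9, 11, or at 360 mg/kg on days 0 and 7. Control received vehicle. Caliper volume twice weekly.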
A general note: In xenograft studies the graft and the host belong to different species.

Series [9] deals with NCI-H460. As to the kind of experiment: Antitumor activity against human NCI-H460 cells xenografted in CD1 nude mouse assessed as reduction in tumor volume at 120 mg/kg, po administered 3 times per week for 2 weeks in presence of gemcitabine by caliper method. It counts as functional, organism-based. In a few lines: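 NCI-H460 cells were injected s.c. in Matrigel/PBS into CD1-nude mice (female in the carboplatin study). Mice were randomized at 0.2 cm³, n = 5. Carboplatin was given at 50 mg/kg or gemcitabine at 100 mg/kg, i.v. in saline, on days 0 and 7. MK-2206 (30% Captisol) was given at 120 mg/kg po on days 0, 2, 4, 7, 9, 11. Tumors measured by caliper twice weekly.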

Each structure is given as a SMILES string. pIC50: −log10 of the molar value. Active and inactive are the calls of the source. No cut-off for these calls is given here.

For orientation: pIC50 means the negative decadic logarithm of the IC50, by convention in mol/L. As to `Cl.NC1(c2ccc(-c3nc4ccn5c(=O)[nH]nc5c4cc3-c3ccccc3)cc2)CCC1`, the CI50 with NCI-H460 [1] is on record as 0.27; in the series with NCI-N87 [2] it was 0.18; with SK-BR-3 it was 0.18; with A-431, 0.42. For the same compound, the “fold change (FC)” value in the series on NCI-H661 turned out to be 1.3. The Activity entry in series [3] is “Non-Toxic”. For the same compound, the values for the CI75 in the series on A2780 and in the series on NCI-H460 [8] were 0.43 and 0.45, respectively. Besides, the values for the CI90 with NCI-H460 [4], with NCI-H460 [5] and in the series on NCI-N87 [6] were 0.56, 0.63 and 0.18, respectively. Also, the CI in the series on UMC-11 was determined as 0.53; in the series on NCI-H460 [7], 0.3. Also, the pIC50 in the series with HCC1954 was 5.54. Moreover, the result in the series with NCI-H292 and in the series on NCI-H460 [9] was Active.
